# Reference: ChEMBL document CHEMBL3352024, “A new series of HAPs as anti-HBV agents targeting at capsid assembly” (Bioorg Med Chem Lett, 2014)
# Calls of active or inactive are those of the source. The calls are words filed in the database; no cut-off is given here.
# Experiments:
# Hepatitis B virus [1] = test: Antiviral activity against hepatitis B virus infected in human HepG2.2.15 cells assessed as inhibition of viral replication; type: functional, organism-based; conditions: hepg2 2.2.15
# [2] = Cytotoxicity against human HepG2.2.15 cells after 48 hrs; type: cell-based; conditions: hepg2 2.2.15, 48 h
# How it was run: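 HepG2.2.15 cells exposed to compounds for 48 h; cell viability then determined as the cytotoxicity read-out.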
# hepatitis B virus [3] = test: (§1) Selectivity index, ratio of TC50 for human HepG2.2.15 cells to IC50 for hepatitis B virus infected in human HepG2.2.15 cells; type: toxicity, cell-based; conditions: HepG2.2.15 cells, read-out: Selectivity Index
# Hepatitis B virus [4] = test: Inhibition of hepatitis B virus capsid cp149 assembly assessed as reduction in dimer formation at capsid-compound ratio of 1:2 to 1:4 after 24 hrs by HPLC analysis
# [5] = target: Core antigen (Hepatitis B virus) (UniProt Q03732); test: Inhibition of hepatitis B virus capsid assembly after 24 hrs by HPLC analysis
# Sequence of Core antigen (Hepatitis B virus) (Q03732 as listed by the source): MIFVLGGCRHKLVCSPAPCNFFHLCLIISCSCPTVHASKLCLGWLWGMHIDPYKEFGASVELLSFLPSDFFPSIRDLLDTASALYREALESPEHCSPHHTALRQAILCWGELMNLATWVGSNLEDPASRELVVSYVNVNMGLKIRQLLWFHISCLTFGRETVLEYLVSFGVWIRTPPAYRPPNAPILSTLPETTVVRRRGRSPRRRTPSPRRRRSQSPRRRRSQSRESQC
# How it was run: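 Cp149 capsid protein is mixed with compound in 2× assembly buffer and incubated 24 h. Reactions are analysed by size-exclusion chromatography on an HPLC with autoinjection, on a column equilibrated in 100 mM HEPES pH 7.5, 300 mM NaCl at 0.6 ml/min. Recovered protein is assigned to void (8.5 min), capsid (9.5 min) and dimer (12.5 min) peaks.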
# [6] = as §1; type: toxicity, cell-based
smiles,measurement,setting,value
CCOC(=O)C1=C(CN2CCC(C)CC2)NC(c2c(F)cc(F)cc2F)=NC1c1ccc(F)cc1Cl (stereo not drawn),IC50,Hepatitis B virus [1],9.56 µmol
same,TC0,[2],4.65 µmol
same,TC50,[2],32.98 µmol
CCOC(=O)C1=C(CN2CCN(C)CC2)NC(c2c(F)cc(F)cc2F)=NC1c1ccc(F)cc1Cl (stereo not drawn),IC50,Hepatitis B virus [1],7.55 µmol
same,selectivity ratio,hepatitis B virus [3],13.1
same,TC0,[2],14.1 µmol
same,TC50,[2],98.74 µmol
CCOC(=O)C1=C(CN2CCOCC2)NC(c2c(F)cc(F)cc2N2CCOCC2)=NC1c1ccc(F)cc1Cl (stereo not drawn),IC50,Hepatitis B virus [1],4.35 µmol
same,selectivity ratio,hepatitis B virus [3],12.7
same,TC0,[2],12.81 µmol
same,TC50,[2],55.25 µmol
CCOC(=O)C1=C(CN2CCCC2)NC(c2c(F)cc(F)cc2F)=NC1c1ccc(F)cc1Cl (stereo not drawn),TC0,[2],14.96 µmol
same,TC50,[2],77.29 µmol
CCOC(=O)C1=C(CN(CCO)CCO)NC(c2c(F)cc(F)cc2F)=NC1c1ccc(F)cc1Cl (stereo not drawn),IC50,Hepatitis B virus [1],6.66 µmol
same,selectivity ratio,hepatitis B virus [3],8.11
same,TC0,[2],13.98 µmol
same,TC50,[2],54.02 µmol
CCOC(=O)C1=C(CN2CCCCC2)NC(c2c(F)cc(F)cc2F)=NC1c1ccc(F)cc1Cl (stereo not drawn),IC50,Hepatitis B virus [1],10.24 µmol
same,selectivity ratio,hepatitis B virus [3],2.46
same,TC0,[2],14.56 µmol
same,TC50,[2],25.21 µmol
CCOC(=O)C1=C(CN2CCN(C(=O)OCC)CC2)NC(c2c(F)cc(F)cc2F)=NC1c1ccc(F)cc1Cl (stereo not drawn),TC0,[2],4.22 µmol
same,TC50,[2],29.6 µmol
CCOC(=O)C1=C(CN2CCOCC2)NC(c2c(F)cc(F)cc2F)=NC1c1ccc(F)cc1Cl (stereo not drawn) [listing 1 of 2 here],inhibition,Hepatitis B virus [4],Active
same,inhibition,[5],Active
CCOC(=O)C1=C(CN2CCOCC2)NC(c2c(F)cc(F)cc2F)=NC1c1ccc(F)cc1Cl (stereo not drawn) [listing 2 of 2 here],IC50,Hepatitis B virus [1],10.57 µmol
same,Selectivity Index,[6],3.19
same,TC0,[2],4.83 µmol
same,TC50,[2],33.75 µmol
CCCN1CCN(CC2=C(C(=O)OCC)C(c3ccc(F)cc3Cl)N=C(c3c(F)cc(F)cc3F)N2)CC1 (stereo not drawn),TC0,[2],4.45 µmol
same,TC50,[2],31.25 µmol
Nc1ccn([C@@H]2CS[C@H](CO)O2)c(=O)n1 [LAMIVUDINE],IC50,Hepatitis B virus [1],14.17 µmol
same,TC0,[2],0.82 µmol
same,TC50,[2],5.75 µmol
CCOC(=O)C1=C(CN2CCSCC2)NC(c2c(F)cc(F)cc2F)=NC1c1ccc(F)cc1Cl (stereo not drawn),TC0,[2],4.68 µmol
same,TC50,[2],32.73 µmol
CCOC(=O)C1=C(CN2CCOCC2)NC(c2c(F)cc(F)cc2F)=NC1c1ccc(F)cc1Cl.Cl (stereo not drawn),IC50,Hepatitis B virus [1],2.35 µmol
same,Selectivity Index,[6],13.37
same,TC0,[2],4.51 µmol
same,TC50,[2],31.48 µmol
CCOC(=O)C1=C(CN2CCNC(=O)C2)NC(c2c(F)cc(F)cc2F)=NC1c1ccc(F)cc1Cl (stereo not drawn),IC50,Hepatitis B virus [1],5.74 µmol
same,selectivity ratio,hepatitis B virus [3],5.72
same,TC0,[2],4.7 µmol
same,TC50,[2],32.85 µmol
CCOC(=O)C1=C(CN2CCN(CC)CC2)NC(c2c(F)cc(F)cc2F)=NC1c1ccc(F)cc1Cl (stereo not drawn),IC50,Hepatitis B virus [1],6.71 µmol
same,selectivity ratio,hepatitis B virus [3],6.16
same,TC0,[2],13.78 µmol
same,TC50,[2],41.3 µmol
